CHRM5 agonist: human M5 muscarinic receptor agonists, primary screen, CHO-K1 cells, Fluo-8 calcium fluorescence. Muscarinic acetylcholine receptor M5 (Homo sapiens), P08912. CHO-K1 hM5 cells; 0% DMSO wells, 100% maximal acetylcholine response. activation, % at 3 µM. 360,000 tested, 0.19% active. AID 624037, 2012;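 active = activation above the run's mean over test compounds plus 3 SD, cut at about 23% in these data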;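 note: signal is peak over basal fluorescence ratio across the kinetic read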
M5 antag: human M5 muscarinic receptor antagonists, primary screen, CHO cells, Fluo-8 calcium fluorescence. CHO-hM5 cells, ACh EC80. inhibition, % at 3 µM. 360,000 tested, 0.59% active. AID 624040, 2012;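 active = inhibition above a per-plate cutoff, the mean of that plate's test compounds plus 3 SD, cut at about 27% in these data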
M1 antag: human M1 muscarinic receptor antagonists, primary screen, CHO-K1 cells, Fluo-8 calcium fluorescence, 1536-well; Muscarinic acetylcholine receptor M1 (Homo sapiens), P11229; CHO-K1 hM1, ACh EC80 antagonist; inhibition, % at 3 µM; 360,000 tested, 1.3% active; AID 588852, 2011;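 active = percent inhibition above its own plate's cutoff, namely the mean of that plate's compound wells plus 3 SD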;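 note: peak over basal fluorescence ratio during 140 s after agonist addition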
Target sequence (P11229 whole entry, looked up): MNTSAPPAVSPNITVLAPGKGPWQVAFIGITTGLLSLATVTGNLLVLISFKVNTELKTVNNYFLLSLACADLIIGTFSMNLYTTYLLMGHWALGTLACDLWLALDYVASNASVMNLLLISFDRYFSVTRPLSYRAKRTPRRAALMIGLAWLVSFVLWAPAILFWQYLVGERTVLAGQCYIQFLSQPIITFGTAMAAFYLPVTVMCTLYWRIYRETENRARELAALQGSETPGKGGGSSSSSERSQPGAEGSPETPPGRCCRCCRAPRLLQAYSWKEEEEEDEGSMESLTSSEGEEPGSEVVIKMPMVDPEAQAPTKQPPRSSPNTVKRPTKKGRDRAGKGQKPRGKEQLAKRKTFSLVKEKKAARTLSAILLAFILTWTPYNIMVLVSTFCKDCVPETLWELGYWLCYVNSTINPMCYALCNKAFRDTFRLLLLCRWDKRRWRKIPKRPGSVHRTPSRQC
CHRM5 PAM: human M5 muscarinic receptor positive allosteric modulators, primary screen, CHO-K1 cells, Fluo-8 calcium fluorescence; AID 624038, 2012; 360,000 tested, 0.3% active; Muscarinic acetylcholine receptor M5 (Homo sapiens), P08912; CHO-K1 hM5, ACh EC20 PAM; 0% = ACh EC20, 100% = ACh EC100; activation, % at 3 µM;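 active = activation above the run cutoff, the mean activation of all test compounds plus 3 SD, cut at about 18% in these data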
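Test system: CHO-K1 hM5 cells / Doses: single-point, 3 µM nominal / Times: Post-acetylcholine fluorescence recording 140 s / Technique: Fluo-8 calcium fluorescence / Measure: Max/basal fluorescence ratio as % of EC20–EC100 ACh window / Benchmarks: low control EC20 acetylcholine (0%), high control EC100 acetylcholine (100%) / Replicates: one well per compound, no replicates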
CHRM1 PAM: human M1 muscarinic receptor positive allosteric modulators, primary screen, CHO-K1 cells, Fluo-8 calcium fluorescence, 1536-well; CHO-K1 hM1, ACh EC20; 0% = ACh EC20, 100% = maximal ACh; activation, % at 3 µM; 360,000 tested, 0.088% active; AID 588819, 2011; in the data active = activation above about 19%, passing the limit was not always enough
M1 ag: human M1 muscarinic receptor agonists, primary screen, Fluo-8 calcium fluorescence, CHO-K1 cells, HTS | Muscarinic acetylcholine receptor M1 (Homo sapiens), P11229 | CHO-K1 hM1, agonist mode; 0% DMSO, 100% acetylcholine EC100 | activation, % at 3 µM | 360,000 tested, 0.33% active;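 active = activation above the run's mean compound activation plus 3 SD, cut at about 16% in these data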;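 note: peak over basal fluorescence ratio within a 140 s kinetic read after compound addition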
A number is an active result; n = inactive; x = no result shown. Hits are enriched below; roughly 2% of the tested compounds scored in any of these assays.

SMILES | CHRM5 agonist | M5 antag | M1 antag | CHRM5 PAM | CHRM1 PAM | M1 ag
CCN(CC)c1ccc(/C=N/NC(=O)c2ccc3c(c2)OCCO3)cc1 | n | 27.9 | n | n | n | n
CNC(=O)c1ccc(NC(=O)C2CCN(S(=O)(=O)c3cccc(C(F)(F)F)c3)CC2)cc1 | n | n | 29.7 | 18.8 | n | n
CN(C)S(=O)(=O)c1cc(NC(=O)c2ccc(-n3ccnc3)c([N+](=O)[O-])c2)ccc1Cl | n | n | 25.5 | n | n | n
O=C(Nc1cccc(Cl)c1Cl)c1csc([C@H]2C[C@H](O)[C@@H](CO)O2)n1 | n | n | n | n | n | n
CC(Nc1nc(-c2cccnc2)nc2ccccc12)c1ccc(F)cc1 (stereo not given) | n | n | 21 | n | n | n
Cc1ccc(NC(=O)C[n+]2ccn(C3=C([O-])c4ccccc4C3=O)c2)cc1 | n | 29.4 | n | n | n | n
c1ccc(-c2nc3c4ccccc4ccn3c2Cc2ccsc2)cc1 | n | n | n | n | n | n
O=C1NC[C@H](CCCCN2C[C@H](Cc3ccc(O)cc3)N(CC3CCCCC3)C(=O)C2=O)N(CC2CCCCC2)C1=O | n | n | x | n | x | x
O=[N+]([O-])c1ccc2nc(NN=Cc3ccc(O)cc3)sc2c1 | n | n | n | n | n | n
FC(F)(F)c1cccc(NC(=S)Nc2ccc(Cl)c(Cl)c2)c1 | n | n | n | n | n | n
O=C(Nc1ccc(Cl)cc1)c1csc([C@@H]2O[C@H](CO)[C@@H](O)[C@H]2O)n1 | n | n | n | n | n | n
CN1CCN(c2ccc(S(=O)(=O)N3CCCCC3)cn2)CC1 | n | n | n | n | n | n
CC1NC(=O)c2cc3ccccc3cc2-n2c1nc1ccc(F)cc1c2=O (stereo not given) | n | n | n | n | n | n
CC(C)OC(=O)c1sc2nc(-c3ccccc3)ccc2c1N | n | n | n | n | n | n
CC(C1=C(CCN(C)C)Cc2ccccc21)c1ccccn1 (stereo not given) | n | n | 77 | n | n | n
CCN(/C=N/c1sc2c(c1C#N)CC(C)(C)NC2(C)C)CC | n | n | n | n | n | n
COc1ccccc1NS(=O)(=O)c1cc(NC(=O)c2cccc(S(=O)(=O)N(C)C)c2)ccc1N1CCOCC1 | n | n | n | n | n | n
Cc1ccccc1C(=O)N=c1ccn(-c2nc3ccccc3nc2NS(=O)(=O)c2ccccc2)cc1 | n | n | n | n | n | n
Cc1ccc(S(=O)(=O)Nc2ccccc2C(=O)Nc2nc(-c3ccc(F)cc3)cs2)cc1 | n | 37.8 | n | n | n | n
CCOc1ccc(NC(=O)CCC(=O)NNC(=O)COc2ccc(C)cc2Br)cc1 | n | n | n | n | n | n
Cc1nc2scc(C)n2c(=O)c1S(=O)(=O)NCC1CCN(Cc2ccc(Cl)cc2)CC1 | n | n | 44 | n | n | n
Nc1nc2ccccc2n1S(=O)(=O)c1ccc(Cl)cc1 | n | 40.3 | 78.7 | n | n | n
COc1ccc(-c2nc3cccc(C)n3c2NCC2CCCO2)cc1O (stereo not given) | n | n | n | n | n | n
O=C(Nc1ccc(C(=O)NCCCN2CCN(c3ccc(F)cc3)CC2)cc1)C1=CSCCO1 | n | n | n | n | n | 17
CCOC(=O)C1=CCN(S(=O)(=O)c2ccccc2C)C1c1cccc(C)c1 (stereo not given) | n | n | n | n | n | n
SMILES | CHRM5 agonist | M5 antag | M1 antag | CHRM5 PAM | CHRM1 PAM | M1 ag
Nc1nc2ccccc2cc1C(=O)NCc1cccs1 | n | n | x | n | x | x
CN(C)S(=O)(=O)c1ccc(C(=O)Nc2ccc(CN3CCCC3)cc2)cc1 | n | n | 41 | n | n | n
Cc1c(C(=O)N2CCN(c3ccccc3F)CC2)oc2c1C(=O)CC(C)(C)C2 | n | n | n | n | n | n
CC(=O)NNc1nc(-c2ccc(C)cc2)cs1 | n | n | n | n | n | n
Cc1noc(C)c1CSc1ccccc1C(=O)O | n | n | n | n | n | n
O=C(Nc1cccc(S(=O)(=O)N2CCCCC2)c1)c1ccc2c(=O)n3c(nc2c1)CCCCC3 | n | n | 43 | n | n | n
COc1cc2[nH]c3c(=O)n(N)c(=O)[nH]c3c2cc1OC | n | n | 41 | n | n | n
C=CCn1c(=O)[nH]c2cc(C(=O)N3CCN(c4cccc(Cl)c4)CC3)ccc2c1=O | n | n | 21 | n | n | n
COc1ccc(-c2csc(NC(=S)NC(=O)c3ccc4ccccc4c3)n2)cc1OC | n | n | n | 18 | n | n
CC1=NNC(=O)/C1=C\c1cn(-c2ccccc2)nc1-c1ccc(F)cc1 | n | 49.6 | n | n | n | n
CC(C)C[C@@H](NC(=O)C1CCC(CNC(=O)[C@@H]2CCCN2C(=O)OC(C)(C)C)CC1)C(=O)O (stereo not given in full) | n | n | 101 | n | n | n
O=C(O)c1cccc2c1/C(=N/O)c1ccccc1-2 | n | n | n | 20.5 | 28.7 | n
CCCc1nc2n[nH]c(N)c2c2c1CCCC2 | n | n | n | n | n | n
CC(C)Nc1ccc(C(CC(N)=O)NC(=O)c2ccc(Br)cc2)cc1[N+](=O)[O-] (stereo not given) | n | n | n | 20 | n | n
CN1OC[C@@H]2CN(Cc3cc(Cl)cc(Cl)c3)[C@H](c3cccc(Br)c3)C[C@@H]21 | n | n | n | n | n | n
O=C(C1CCN(c2ncnc3c2nc2n3CCCCC2)CC1)N1CCCCC1 | n | n | n | n | n | n
O=C(NC(=O)N1CCN(C(c2ccccc2)c2ccccc2)CC1)c1ccccc1 | n | n | 66 | n | n | n
Cc1ccc(S(=O)(=O)n2cnc(C)c2)cc1 | n | n | n | 20 | n | n
CCOc1ccc(CCNC(=O)C2CCN(c3nnc(-n4cccc4)s3)CC2)cc1 | n | n | n | n | n | n

Bioassay records: PubChem BioAssay, The Scripps Research Institute Molecular Screening Center
